Data from ChEMBL document CHEMBL1208682, “New quinoline derivatives: synthesis and investigation of antibacterial and antituberculosis properties” (2010).
In brackets after ≈: the same amount, converted by molar mass.

Columns and labels:
Assay type in all cases: functional
[1] = test system: Escherichia coli; test: Antibacterial activity against Escherichia coli ATCC 25922 after 3 to 4 days by serial plate dilution method; settings: for MIC: Escherichia coli, ATCC 25922
[2] = test system: Staphylococcus aureus; test: Antibacterial activity against Staphylococcus aureus ATCC 25923 after 3 to 4 days by serial plate dilution method; settings: for MIC: Staphylococcus aureus, ATCC 25923
[3] = test system: Klebsiella pneumoniae; test: Antibacterial activity against recultured Klebsiella pneumoniae after 3 to 4 days by serial plate dilution method; settings: for MIC: Klebsiella pneumoniae
[4] = test system: Pseudomonas aeruginosa; test: Antibacterial activity against Pseudomonas aeruginosa ATCC 27853 after 3 to 4 days by serial plate dilution method; settings: for MIC: Pseudomonas aeruginosa, ATCC 27853
[5] = test system: Mycobacterium tuberculosis; test: Antituberculosis activity against Mycobacterium tuberculosis at MIC concentration after 7 days using resazurin dye by broth microdilution assay
Procedure, shortened: (§1)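 M. tuberculosis H37Rv grown in Middlebrook 7H9 with 10% OADC and 0.5% glycerol, adjusted to McFarland 1.0. Compounds were dissolved in DMF as stocks and tested at final levels of 1.56, 3.12, 6.25, 12.5, 25 and 50 in 96-well REMA. Controls were DMF-only, growth, rifampicin and isoniazid. After 7 days at 37 °C, 0.01% resazurin was added for 24 h and the colour change read.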

[6] = test system: Mycobacterium tuberculosis; test: Antituberculosis activity against Mycobacterium tuberculosis H37Rv ATCC 27294 after 7 days using resazurin dye by broth microdilution assay; settings: H37Rv ATCC 27294, 168 h; procedure, shortened: as §1

Row | SMILES | diameter of the inhibition zone (DIZ) [1] | MIC [1] | diameter of the inhibition zone (DIZ) [2] | MIC [2] | diameter of the inhibition zone (DIZ) [3] | MIC [3] | diameter of the inhibition zone (DIZ) [4] | MIC [4] | inhibition (INH) [5] | MIC [6]
1 | O=C1CC(c2ccncc2)=NN1c1cc(C(F)(F)F)nc2c(C(F)(F)F)cccc12 | 10 mm | 12.5 µg/mL (≈ 29.5 µM) | 20 mm | 6.25 µg/mL (≈ 14.7 µM) | 10 mm | 12.5 µg/mL (≈ 29.5 µM) | 12 mm | 12.5 µg/mL (≈ 29.5 µM) |  | 
2 | FC(F)C(F)(F)Oc1cccc(/C=N/Nc2cc(C(F)(F)F)nc3c(C(F)(F)F)cccc23)c1 | 21 mm | 6.25 µg/mL (≈ 12.5 µM) | 22 mm | 6.25 µg/mL (≈ 12.5 µM) | 18 mm | 6.25 µg/mL (≈ 12.5 µM) | 26 mm | 6.25 µg/mL (≈ 12.5 µM) | <90% | 12.5 µM (≈ 6.24 µg/mL)
3 | Cn1cc(Cl)c(/C=N/Nc2cc(C(F)(F)F)nc3c(C(F)(F)F)cccc23)n1 | 24 mm | 6.25 µg/mL (≈ 14.8 µM) | 22 mm | 6.25 µg/mL (≈ 14.8 µM) | 18 mm | 6.25 µg/mL (≈ 14.8 µM) | 28 mm | 6.25 µg/mL (≈ 14.8 µM) | 95% | 6.25 µM (≈ 2.64 µg/mL)
4 | FC(F)(F)c1cc(N/N=C/c2ccc3nonc3c2)c2cccc(C(F)(F)F)c2n1 | 22 mm | 6.25 µg/mL (≈ 14.7 µM) | 18 mm | 6.25 µg/mL (≈ 14.7 µM) | 20 mm | 6.25 µg/mL (≈ 14.7 µM) | 24 mm | 6.25 µg/mL (≈ 14.7 µM) | <90% | 12.5 µM (≈ 5.32 µg/mL)
5 | COCCNC(=S)NNc1cc(C(F)(F)F)nc2c(C(F)(F)F)cccc12 | 10 mm | 12.5 µg/mL (≈ 30.3 µM) | 11 mm | 12.5 µg/mL (≈ 30.3 µM) | <10 mm | 50 µg/mL (≈ 121 µM) | 12 mm | 12.5 µg/mL (≈ 30.3 µM) |  | 25 µM (≈ 10.3 µg/mL)
6 | FC(F)(F)c1cc(N/N=C/c2c[nH]cn2)c2cccc(C(F)(F)F)c2n1 | 25 mm | 6.25 µg/mL (≈ 16.7 µM) | 24 mm | 6.25 µg/mL (≈ 16.7 µM) | 18 mm | 6.25 µg/mL (≈ 16.7 µM) | 23 mm | 6.25 µg/mL (≈ 16.7 µM) | 99% | 3.12 µM (≈ 1.16 µg/mL)
7 | FC(F)(F)c1cc(N/N=C/c2cccs2)c2cccc(C(F)(F)F)c2n1 | <10 mm | 50 µg/mL (≈ 128 µM) | <10 mm | 50 µg/mL (≈ 128 µM) | <10 mm | 50 µg/mL (≈ 128 µM) | <10 mm | 50 µg/mL (≈ 128 µM) |  | > 50 µM
8 | Oc1cc(F)ccc1/C=N/Nc1cc(C(F)(F)F)nc2c(C(F)(F)F)cccc12 | 22 mm | 6.25 µg/mL (≈ 15 µM) | 13 mm | 12.5 µg/mL (≈ 30 µM) | 13 mm | 12.5 µg/mL (≈ 30 µM) | 12 mm | 12.5 µg/mL (≈ 30 µM) |  | > 50 µM
9 | N#Cc1cccc(NC(=O)NNc2cc(C(F)(F)F)nc3c(C(F)(F)F)cccc23)c1 | <10 mm | 50 µg/mL (≈ 114 µM) | <10 mm | 50 µg/mL (≈ 114 µM) | <10 mm | 50 µg/mL (≈ 114 µM) | <10 mm | 50 µg/mL (≈ 114 µM) |  | 25 µM (≈ 11 µg/mL)
10 | CCCCCNC(=O)NNc1cc(C(F)(F)F)nc2c(C(F)(F)F)cccc12 | 10 mm | 12.5 µg/mL (≈ 30.6 µM) | 10 mm | 12.5 µg/mL (≈ 30.6 µM) | <10 mm | 50 µg/mL (≈ 122 µM) | 14 mm | 12.5 µg/mL (≈ 30.6 µM) |  | 25 µM (≈ 10.2 µg/mL)
11 | CO[C@H]1/C=C/O[C@@]2(C)Oc3c(C)c(O)c4c(O)c(c(/C=N/N5CCN(C)CC5)c(O)c4c3C2=O)NC(=O)/C(C)=C\C=C\[C@H](C)[C@H](O)[C@@H](C)[C@@H](O)[C@@H](C)[C@H](OC(C)=O)[C@@H]1C [RIFAMPIN] |  |  |  |  |  |  |  |  | 99% | 0.5 µM (≈ 0.411 µg/mL)
12 | FC(F)(F)c1cc(N/N=C/c2cocc2Br)c2cccc(C(F)(F)F)c2n1 | <10 mm | 50 µg/mL (≈ 111 µM) | <10 mm | 50 µg/mL (≈ 111 µM) | <10 mm | 50 µg/mL (≈ 111 µM) | <10 mm | 50 µg/mL (≈ 111 µM) |  | > 50 µM
13 | O=C(O)c1cn(C2CC2)c2cc(N3CCNCC3)c(F)cc2c1=O [CIPROFLOXACIN] | 28 mm |  | 26 mm |  | 24 mm | 3.12 µg/mL (≈ 9.42 µM) | 31 mm |  |  | 
14 | FC(F)(F)c1cc(N/N=C/c2ccc3c(c2)CCO3)c2cccc(C(F)(F)F)c2n1 | 21 mm | 6.25 µg/mL (≈ 14.7 µM) | 14 mm | 12.5 µg/mL (≈ 29.4 µM) | 12 mm | 12.5 µg/mL (≈ 29.4 µM) | 15 mm | 12.5 µg/mL (≈ 29.4 µM) |  | 25 µM (≈ 10.6 µg/mL)
15 | O=C1CC(CCc2ccc3c(c2)OCO3)=NN1c1cc(C(F)(F)F)nc2c(C(F)(F)F)cccc12 | 21 mm | 6.25 µg/mL (≈ 12.6 µM) | 22 mm | 6.25 µg/mL (≈ 12.6 µM) | 22 mm | 6.25 µg/mL (≈ 12.6 µM) | 24 mm | 6.25 µg/mL (≈ 12.6 µM) |  | 
16 | Fc1ccccc1NC(=S)NNc1cc(C(F)(F)F)nc2c(C(F)(F)F)cccc12 | <10 mm | 50 µg/mL (≈ 112 µM) | <10 mm | 50 µg/mL (≈ 112 µM) | <10 mm | 50 µg/mL (≈ 112 µM) | <10 mm | 50 µg/mL (≈ 112 µM) |  | > 50 µM
17 | NNC(=O)c1ccncc1 [ISONIAZID] |  |  |  |  |  |  |  |  | 95% | 1.5 µM (≈ 0.206 µg/mL)
18 | COc1ccc2[nH]cc(/C=N/Nc3cc(C(F)(F)F)nc4c(C(F)(F)F)cccc34)c2c1 | 23 mm | 6.25 µg/mL (≈ 13.8 µM) | 22 mm | 6.25 µg/mL (≈ 13.8 µM) | 20 mm | 6.25 µg/mL (≈ 13.8 µM) | 25 mm | 6.25 µg/mL (≈ 13.8 µM) |  | 25 µM (≈ 11.3 µg/mL)
19 | CC(=O)OCc1ccc(/C=N/Nc2cc(C(F)(F)F)nc3c(C(F)(F)F)cccc23)o1 | 20 mm | 6.25 µg/mL (≈ 14 µM) | 10 mm | 12.5 µg/mL (≈ 28.1 µM) | 11 mm | 12.5 µg/mL (≈ 28.1 µM) | 14 mm | 12.5 µg/mL (≈ 28.1 µM) |  | > 50 µM
20 | CC1=NN(c2cc(C(F)(F)F)nc3c(C(F)(F)F)cccc23)C(=O)C1 | 22 mm | 6.25 µg/mL (≈ 17.3 µM) | 24 mm | 6.25 µg/mL (≈ 17.3 µM) | 20 mm | 6.25 µg/mL (≈ 17.3 µM) | 25 mm | 6.25 µg/mL (≈ 17.3 µM) |  | 
21 | O=C1CC(c2ccccc2)=NN1c1cc(C(F)(F)F)nc2c(C(F)(F)F)cccc12 | 10 mm | 12.5 µg/mL (≈ 29.5 µM) | 18 mm | 6.25 µg/mL (≈ 14.8 µM) | 10 mm | 12.5 µg/mL (≈ 29.5 µM) | 12 mm | 12.5 µg/mL (≈ 29.5 µM) |  | 
